# Assay results from ChEMBL document CHEMBL1926642, “Relevance of the C-5 position to schweinfurthin induced cytotoxicity” (2011).
# Key:
# Type in all cases: functional
# CCRF-CEM = test: Growth inhibition of human CCRF-CEM cells after 48 hrs by sulforhodamine B assay
# NCI-H522 = test: Growth inhibition of human NCI-H522 cells after 48 hrs by sulforhodamine B assay; conditions: NCI-H522, 48 h
# NCI-H23 = test: Growth inhibition of human NCI-H23 cells after 48 hrs by sulforhodamine B assay; conditions: NCI-H23, 48 h
# CAKI-1 = test: Growth inhibition of human Caki1 cells after 48 hrs by sulforhodamine B assay; conditions: CAKI-1, 48 h
# RPMI-8226 = test: Growth inhibition of human RPMI8226 cells after 48 hrs by sulforhodamine B assay; conditions: RPMI-8226, 48 h
# A498 = test: Growth inhibition of human A498 cells after 48 hrs by sulforhodamine B assay; conditions: A498, 48 h
# SK-OV-3 = test: Growth inhibition of human SKOV3 cells after 48 hrs by sulforhodamine B assay; conditions: SK-OV-3, 48 h
# SK-MEL-28 = test: Growth inhibition of human SK-MEL-28 cells after 48 hrs by sulforhodamine B assay; conditions: SK-MEL-28, 48 h
# SF-539 = test: Growth inhibition of human SF539 cells after 48 hrs by sulforhodamine B assay; conditions: SF-539, 48 h
# HCT-116 = test: Growth inhibition of human HCT116 cells after 48 hrs by sulforhodamine B assay; conditions: HCT-116, 48 h
# OVCAR-5 = test: Growth inhibition of human OVCAR5 cells after 48 hrs by sulforhodamine B assay; conditions: OVCAR-5, 48 h
# RXF 393 = test: Growth inhibition of human RXF393 cells after 48 hrs by sulforhodamine B assay; conditions: RXF 393, 48 h
# SK-MEL-2 = test: Growth inhibition of human SK-MEL-2 cells after 48 hrs by sulforhodamine B assay; conditions: SK-MEL-2, 48 h
# U-251 = test: Growth inhibition of human U251 cells after 48 hrs by sulforhodamine B assay; conditions: U-251, 48 h
# OVCAR-3 = test: Growth inhibition of human OVCAR3 cells after 48 hrs by sulforhodamine B assay; conditions: OVCAR-3, 48 h
# BT-549 = test: Growth inhibition of human BT549 cells after 48 hrs by sulforhodamine B assay; conditions: BT-549, 48 h
# SK-MEL-5 = test: Growth inhibition of human SK-MEL-5 cells after 48 hrs by sulforhodamine B assay; conditions: SK-MEL-5, 48 h
# OVCAR-8 = test: Growth inhibition of human OVCAR8 cells after 48 hrs by sulforhodamine B assay; conditions: OVCAR-8, 48 h
# OVCAR-4 = test: Growth inhibition of human OVCAR4 cells after 48 hrs by sulforhodamine B assay; conditions: OVCAR-4, 48 h
# SNB-19 = test: Growth inhibition of human SNB19 cells after 48 hrs by sulforhodamine B assay; conditions: SNB-19, 48 h
# SW-620 = test: Growth inhibition of human SW620 cells after 48 hrs by sulforhodamine B assay; conditions: SW-620, 48 h
# MDA-MB-435 = test: Growth inhibition of human MDA-MB-435 cells after 48 hrs by sulforhodamine B assay; conditions: MDA-MB-435, 48 h
# LOX IMVI = test: Growth inhibition of human LOXIMVI cells after 48 hrs by sulforhodamine B assay
# SF-268 = test: Growth inhibition of human SF268 cells after 48 hrs by sulforhodamine B assay; conditions: SF-268, 48 h
# IGROV-1 = test: Growth inhibition of human IGROV1 cells after 48 hrs by sulforhodamine B assay; conditions: IGROV-1, 48 h
# A549 = test: Growth inhibition of human A549 cells after 48 hrs by sulforhodamine B assay; conditions: A549, 48 h
# MDA-MB-231 = test: Growth inhibition of human MDA-MB-231/ATCC cells after 48 hrs by sulforhodamine B assay; conditions: MDA-MB-231, 48 h
# [1] = Growth inhibition of human Hs 578T cells after 48 hrs by sulforhodamine B assay
# HL-60(TB) = test: Growth inhibition of human HL-60(TB) cells after 48 hrs by sulforhodamine B assay; conditions: HL-60, 48 h
# In short: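 Run in the NCI 60 cell-line screen as the full 5-dose assay that follows initial single-dose testing; GI50 is read from the dose series.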
# HCC 2998 = test: Growth inhibition of human HCC2998 cells after 48 hrs by sulforhodamine B assay; conditions: HCC 2998, 48 h
# EKVX = test: Growth inhibition of human EKVX cells after 48 hrs by sulforhodamine B assay
# [2] = read-out: pLC50 (the source's name) (converted)
compound,measurement,setting,value
COc1cc(/C=C/c2cc(O)c3c(c2)C[C@@H]2C(C)(C)[C@H](O)CC[C@@]2(C)O3)cc(O)c1C/C=C(\C)CCC=C(C)C,GI50,CCRF-CEM,0.12 µM
same,LC50,CCRF-CEM,100 µM
same,TGI,CCRF-CEM; read-out: pTGI (converted),4.37 µM
same,GI50,NCI-H522,1.91 µM
same,LC50,NCI-H522,52.5 µM
same,TGI,NCI-H522; read-out: pTGI (converted),11 µM
same,GI50,NCI-H23,1.51 µM
same,LC50,NCI-H23,26.3 µM
same,TGI,NCI-H23; read-out: pTGI (converted),4.47 µM
same,GI50,CAKI-1,1.7 µM
same,LC50,CAKI-1,38.9 µM
same,TGI,CAKI-1; read-out: pTGI (converted),6.76 µM
same,GI50,RPMI-8226,0.0105 µM
same,LC50,RPMI-8226,100 µM
same,TGI,RPMI-8226; read-out: pTGI (converted),0.347 µM
same,GI50,A498,0.117 µM
same,LC50,A498,12 µM
same,TGI,A498; read-out: pTGI (converted),2.45 µM
same,GI50,SK-OV-3,1.38 µM
same,LC50,SK-OV-3,38 µM
same,TGI,SK-OV-3; read-out: pTGI (converted),14.8 µM
same,GI50,SK-MEL-28,1 µM
same,CC50,SK-MEL-28; [2],7.94 µM
same,TGI,SK-MEL-28; read-out: pTGI (converted),2.75 µM
same,GI50,SF-539,0.0525 µM
same,LC50,SF-539,6.92 µM
same,TGI,SF-539; read-out: pTGI (converted),1.66 µM
same,GI50,HCT-116,0.603 µM
same,LC50,HCT-116,6.31 µM
same,TGI,HCT-116; read-out: pTGI (converted),2.34 µM
same,GI50,OVCAR-5,2.51 µM
same,LC50,OVCAR-5,45.7 µM
same,TGI,OVCAR-5; read-out: pTGI (converted),13.2 µM
same,GI50,RXF 393,< 0.01 µM
same,LC50 (50% lethal concentration),RXF 393,4.37 µM
same,TGI,RXF 393; read-out: pTGI (converted),0.055 µM
same,GI50,SK-MEL-2,6.92 µM
same,LC50,SK-MEL-2,56.2 µM
same,TGI,SK-MEL-2; read-out: pTGI (converted),22.4 µM
same,GI50,U-251,0.0759 µM
same,LC50,U-251,10.7 µM
same,TGI,U-251; read-out: pTGI (converted),2.63 µM
same,GI50,OVCAR-3,1.45 µM
same,LC50,OVCAR-3,15.5 µM
same,TGI,OVCAR-3; read-out: pTGI (converted),4.07 µM
same,GI50,BT-549,0.275 µM
same,LC50,BT-549,69.2 µM
same,TGI,BT-549; read-out: pTGI (converted),12 µM
same,GI50,SK-MEL-5,0.955 µM
same,LC50,SK-MEL-5,5.37 µM
same,TGI,SK-MEL-5; read-out: pTGI (converted),2.29 µM
same,GI50,OVCAR-8,2.82 µM
same,LC50,OVCAR-8,51.3 µM
same,TGI,OVCAR-8; read-out: pTGI (converted),12.6 µM
same,GI50,OVCAR-4,2.63 µM
same,LC50,OVCAR-4,63.1 µM
same,TGI,OVCAR-4; read-out: pTGI (converted),19.1 µM
same,GI50,SNB-19,2.88 µM
same,LC50,SNB-19,42.7 µM
same,TGI,SNB-19; read-out: pTGI (converted),17.8 µM
same,GI50,SW-620,0.331 µM
same,LC50,SW-620,5.13 µM
same,TGI,SW-620; read-out: pTGI (converted),1.58 µM
same,GI50,MDA-MB-435,0.794 µM
same,LC50,MDA-MB-435,34.7 µM
same,TGI,MDA-MB-435; read-out: pTGI (converted),5.01 µM
same,GI50,LOX IMVI,0.525 µM
same,LC50,LOX IMVI,4.68 µM
same,TGI,LOX IMVI; read-out: pTGI (converted),1.91 µM
same,GI50,SF-268,1.35 µM
same,LC50,SF-268,42.7 µM
same,TGI,SF-268; read-out: pTGI (converted),5.13 µM
same,GI50,IGROV-1,2.09 µM
same,LC50,IGROV-1,40.7 µM
same,TGI,IGROV-1; read-out: pTGI (converted),11 µM
same,LC50,A549,40.7 µM
same,GI50,A549; read-out: GI50,0.72 µM
same,GI50,A549; read-out: pGI50 (converted),0.955 µM
same,TGI,A549; read-out: pTGI (converted),10.7 µM
same,GI50,MDA-MB-231,1.2 µM
same,CC50,MDA-MB-231; [2],8.13 µM
same,TGI,MDA-MB-231; read-out: pTGI (converted),2.88 µM
same,GI50,[1],0.0372 µM
same,CC50,[1]; [2],26.9 µM
same,TGI,[1]; read-out: pTGI (converted),0.776 µM
same,GI50,HL-60(TB),0.0468 µM
same,CC50,HL-60(TB); [2],37.2 µM
same,TGI,HL-60(TB); read-out: pTGI (converted),1.45 µM
same,GI50,HCC 2998,0.851 µM
same,LC50,HCC 2998,9.33 µM
same,TGI,HCC 2998; read-out: pTGI (converted),2.95 µM
same,GI50,EKVX,0.977 µM
same,LC50 (50% lethal concentration),EKVX,36.3 µM
same,TGI,EKVX; read-out: pTGI (converted),10.2 µM
